Test results published in ChEMBL document CHEMBL2385063, “Identification of 2-(2-(1-naphthoyl)-8-fluoro-3,4-dihydro-1H-pyrido[4,3-b]indol-5(2H)-yl)acetic acid (setipiprant/ACT-129968), a potent, selective, and orally bioavailable chemoattractant receptor-homologous molecule expressed on Th2 cells (CRTH2) antagonist” (J Med Chem, 2013).
pIC50: −log10 of the molar value. Activity calls are given as the source filed them. The rule behind the calls is not given here.

What was measured:
[1] = biological target: T1, Prostaglandin D2 receptor (Homo sapiens, UniProt Q13258); experiment: Displacement of [3H]PGD2 from recombinant human prostanoid DP1 receptor expressed in CHO cells after 90 mins by scintillation counting analysis; format: cell-based
T1 sequence (Q13258 whole entry): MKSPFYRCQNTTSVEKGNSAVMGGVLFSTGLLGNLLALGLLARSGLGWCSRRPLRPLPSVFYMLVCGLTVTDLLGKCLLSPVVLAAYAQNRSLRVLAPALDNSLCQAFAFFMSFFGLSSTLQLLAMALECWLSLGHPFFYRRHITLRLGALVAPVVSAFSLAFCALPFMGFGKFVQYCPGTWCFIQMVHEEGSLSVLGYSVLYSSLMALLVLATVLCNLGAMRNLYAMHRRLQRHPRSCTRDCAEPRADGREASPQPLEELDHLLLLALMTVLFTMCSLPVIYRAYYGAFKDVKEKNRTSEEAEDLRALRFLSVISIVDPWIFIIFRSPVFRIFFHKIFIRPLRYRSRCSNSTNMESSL
How it was run: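 Competitive binding with CHO cells stably expressing high levels of recombinant hDP1, using [3H]PGD2 as ligand; IC50 reported.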

Thromboxane A2 receptor = biological target: T2, Thromboxane A2 receptor (Homo sapiens, UniProt P21731); experiment: Antagonist activity at human prostanoid TP2 receptor expressed in HEK293 cells assessed as inhibition of calcium flux after 30 to 40 mins by FLIPR assay; format: functional, cell-based
T2 sequence (P21731 whole entry): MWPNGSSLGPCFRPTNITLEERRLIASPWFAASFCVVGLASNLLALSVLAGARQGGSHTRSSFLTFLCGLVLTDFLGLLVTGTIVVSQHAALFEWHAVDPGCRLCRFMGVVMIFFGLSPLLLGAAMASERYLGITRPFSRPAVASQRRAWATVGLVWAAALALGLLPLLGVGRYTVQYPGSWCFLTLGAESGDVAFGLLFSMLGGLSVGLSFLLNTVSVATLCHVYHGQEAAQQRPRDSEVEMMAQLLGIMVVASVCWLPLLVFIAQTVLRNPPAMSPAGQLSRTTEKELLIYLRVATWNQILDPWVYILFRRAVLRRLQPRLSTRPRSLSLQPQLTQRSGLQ

[2] = biological target: T3, Prostaglandin D2 receptor 2 (Homo sapiens) (UniProt Q9Y5Y4); experiment: Selectivity factor, ratio of IC50 for recombinant human CRTH2 receptor in presence of human serum albumin to IC50 for recombinant human CRTH2 receptor in absence of human serum albumin
T3 sequence (whole entry): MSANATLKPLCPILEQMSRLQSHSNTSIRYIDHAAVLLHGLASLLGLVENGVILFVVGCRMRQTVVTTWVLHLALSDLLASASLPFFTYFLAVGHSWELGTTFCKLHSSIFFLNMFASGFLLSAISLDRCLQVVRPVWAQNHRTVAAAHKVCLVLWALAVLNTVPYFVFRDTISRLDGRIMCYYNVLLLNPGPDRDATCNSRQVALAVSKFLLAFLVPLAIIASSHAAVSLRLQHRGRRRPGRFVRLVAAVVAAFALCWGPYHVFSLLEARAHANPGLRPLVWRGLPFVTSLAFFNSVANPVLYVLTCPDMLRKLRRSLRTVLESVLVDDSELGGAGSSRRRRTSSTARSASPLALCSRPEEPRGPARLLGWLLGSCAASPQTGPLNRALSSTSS
How it was run: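 Competitive [³H]PGD₂ (2.5 nM) displacement on membranes from HEK-293 cells stably expressing hCRTh2. Buffer C was 50 mM Tris, pH 7.4, 100 mM NaCl, 1 mM EDTA and 0.1% BSA, run with or without 0.5% HSA. Membrane was 80 μg protein/well, incubated 90 min at room temperature, then filtered and counted by scintillation. Nonspecific binding was taken with 10 μM PGD₂. f_HSA = IC₅₀(HSA)/IC₅₀(buffer).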

[3] = biological target: T4, Prostaglandin D2 receptor 2 (Homo sapiens, UniProt Q9Y5Y4); experiment: Antagonist activity at human CRTH2 receptor expressed in HEK293 cells assessed as inhibition of PGD2-induced calcium flux after 5 mins by FLIPR assay; format: functional, cell-based
T4 sequence (Q9Y5Y4 whole entry): T3 sequence (whole entry)
How it was run: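 HEK-293 cells stably expressing hCRTh2 were loaded with 4 μM Fluo-4 AM for 40 min at 37 °C in HBSS/20 mM HEPES pH 7.2. Compound was added 5 min before 50 nM PGD2 (final) in buffer with 0.05% BSA. Peak fluorescence was normalised to no-antagonist control after baseline subtraction; IC50 from four-parameter fit.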

[4] = biological target: T5, Prostaglandin E2 receptor EP3 subtype (Homo sapiens, UniProt P43115); experiment: Antagonist activity at human prostanoid EP3 receptor expressed in HEK293 cells assessed as inhibition of PGE2-induced calcium flux after 60 mins by FLIPR assay; format: functional, cell-based
T5 sequence (P43115 whole entry): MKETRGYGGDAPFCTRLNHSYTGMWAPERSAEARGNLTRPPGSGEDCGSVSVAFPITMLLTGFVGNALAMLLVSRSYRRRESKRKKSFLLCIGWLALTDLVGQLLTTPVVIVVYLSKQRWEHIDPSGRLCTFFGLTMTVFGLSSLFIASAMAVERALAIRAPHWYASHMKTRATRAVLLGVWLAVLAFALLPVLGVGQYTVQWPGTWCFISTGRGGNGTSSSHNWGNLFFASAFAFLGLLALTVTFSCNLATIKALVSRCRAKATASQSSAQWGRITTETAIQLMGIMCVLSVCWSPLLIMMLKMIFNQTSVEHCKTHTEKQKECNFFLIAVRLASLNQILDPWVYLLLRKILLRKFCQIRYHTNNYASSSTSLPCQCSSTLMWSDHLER

[5] = biological target: Prostaglandin E2 receptor EP2 subtype (Homo sapiens, UniProt P43116); experiment: Inhibition of beta-arrestin binding to recombinant human prostanoid EP2 receptor expressed in HEK293 cell membranes by beta-lactamase complementation assay
[6] = biological target: Prostaglandin E2 receptor EP4 subtype (Homo sapiens, UniProt P35408); experiment: Displacement of [3H]PGE2 from recombinant human prostanoid EP4 receptor expressed in HEK293 cell membranes after 90 mins by scintillation counting analysis
[7] = biological target: T6, Chemoattractant receptor-homologous molecule expressed on Th2 cells (Cavia porcellus) (UniProt Q56D28); experiment: Antagonist activity at guinea pig CRTH2 receptor assessed as inhibition of calcium flux by cell-based FLIPR assay; format: functional
T6 sequence (whole entry): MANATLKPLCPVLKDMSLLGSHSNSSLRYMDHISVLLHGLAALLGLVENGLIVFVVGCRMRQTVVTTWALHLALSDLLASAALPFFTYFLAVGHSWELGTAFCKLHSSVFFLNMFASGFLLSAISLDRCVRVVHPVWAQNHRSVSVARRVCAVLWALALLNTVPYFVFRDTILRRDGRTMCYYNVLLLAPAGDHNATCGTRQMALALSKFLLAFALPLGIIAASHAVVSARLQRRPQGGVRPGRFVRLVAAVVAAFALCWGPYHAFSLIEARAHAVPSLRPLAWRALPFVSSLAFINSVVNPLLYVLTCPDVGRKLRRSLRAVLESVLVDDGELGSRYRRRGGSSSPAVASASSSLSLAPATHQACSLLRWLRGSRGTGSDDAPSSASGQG

Prostaglandin E2 receptor EP4 subtype, sequence (P35408 whole entry): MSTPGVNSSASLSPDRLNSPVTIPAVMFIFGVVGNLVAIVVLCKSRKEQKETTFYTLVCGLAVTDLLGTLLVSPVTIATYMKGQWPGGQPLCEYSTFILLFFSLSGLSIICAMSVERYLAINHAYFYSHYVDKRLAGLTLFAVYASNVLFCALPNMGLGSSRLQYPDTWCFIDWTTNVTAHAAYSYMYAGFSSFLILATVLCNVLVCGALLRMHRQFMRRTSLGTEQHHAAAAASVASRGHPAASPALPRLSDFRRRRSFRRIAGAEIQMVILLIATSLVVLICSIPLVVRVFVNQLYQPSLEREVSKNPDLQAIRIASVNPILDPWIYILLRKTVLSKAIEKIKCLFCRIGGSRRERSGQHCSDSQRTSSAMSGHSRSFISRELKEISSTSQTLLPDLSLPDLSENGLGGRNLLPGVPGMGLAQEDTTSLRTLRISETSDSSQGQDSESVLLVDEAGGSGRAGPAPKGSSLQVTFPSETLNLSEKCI
Prostaglandin E2 receptor EP2 subtype, sequence (P43116 whole entry): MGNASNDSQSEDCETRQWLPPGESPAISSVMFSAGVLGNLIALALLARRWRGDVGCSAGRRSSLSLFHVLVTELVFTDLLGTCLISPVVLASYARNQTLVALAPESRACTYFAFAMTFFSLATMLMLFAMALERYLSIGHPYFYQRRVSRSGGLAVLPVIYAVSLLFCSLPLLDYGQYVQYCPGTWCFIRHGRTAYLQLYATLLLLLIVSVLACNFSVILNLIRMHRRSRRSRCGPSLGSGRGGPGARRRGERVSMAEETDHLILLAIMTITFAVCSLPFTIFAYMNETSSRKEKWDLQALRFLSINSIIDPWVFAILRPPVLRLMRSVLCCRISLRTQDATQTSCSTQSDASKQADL

Row | SMILES | pIC50 [1] | pIC50 (Thromboxane A2 receptor) | Ratio IC50 [2] | pIC50 [3] | pIC50 [4] | pIC50 [5] | pIC50 [6] | inhibition [7]
1 | O=C(O)Cn1c2c(c3cc(F)ccc31)CN(C(=O)c1cccs1)CC2 | < 5.00 | < 4.60 | 3 | 7.40 | < 4.60 | < 5.00 | < 5.00 | Active
2 | O=C(O)Cn1c2c(c3ccccc31)CN(C(=O)c1cccc3ccccc13)CC2 | 6.11 | < 4.60 | 47 | 7.52 | < 4.60 | 5.18 | < 5.00 | 
3 | O=C(O)Cn1c2c(c3cc(F)ccc31)CN(C(=O)CCc1cccc3ccccc13)CC2 | < 5.00 | < 4.60 | 3 | 7.19 | < 4.60 | 5.02 | < 5.00 | Active
4 | COc1ccc2c(c1)c1c(n2CC(=O)O)CCN(C(=O)c2ccccc2)C1 |  | < 4.60 |  |  | < 4.60 |  | < 5.00 | Active
5 | O=C(O)Cn1c2c(c3cc(Cl)ccc31)CN(C(=O)c1cccc3ccccc13)CC2 | 6.16 | < 4.60 | 16 | 7.52 | < 4.60 | 5.13 | < 5.00 | Active
6 | O=C(O)Cn1c2c(c3cc(F)ccc31)CN(C(=O)c1cccc3ccccc13)CC2 [SETIPIPRANT] | 5.89 | < 4.60 | 57 | 7.52 | < 4.60 | 5.59 | < 5.00 | 
7 | O=C(O)Cn1c2c(c3ccccc31)CN(C(=O)c1cccc(Cl)c1)CC2 | < 5.00 | < 4.60 | 3 | 7.15 | < 4.60 | < 5.00 | < 5.00 | Active
8 | O=C(O)Cn1c2c(c3cc(C(F)(F)F)ccc31)CN(C(=O)c1ccccc1)CC2 | < 5.00 | < 4.60 | 6 | 7.30 | < 4.60 | < 5.00 | < 5.00 | Active
9 | O=C(O)Cn1c2c(c3cc(F)ccc31)CN(C(=O)Cc1c[nH]c3ccccc13)CC2 | < 5.00 | < 4.60 | 7 | 7.82 | < 4.60 | < 5.00 | < 5.00 | Active
10 | O=C(O)Cn1c2c(c3ccccc31)CN(C(=O)c1ccccc1)CC2 |  |  | 1 |  | < 4.60 |  |  | Active
11 | O=C(O)Cn1c2c(c3cc(F)ccc31)CN(C(=O)c1cccc(Cl)c1)CC2 | < 5.00 | < 4.60 | 7 | 7.40 | < 4.60 | < 5.00 | < 5.00 | 
12 | O=C(O)Cn1c2c(c3cc(F)cc(Cl)c31)CN(C(=O)c1cccc3ccccc13)CC2 | 6.51 | < 4.60 | 7 | 6.18 | < 4.60 | 5.57 | < 5.00 | Active
13 | Cc1ccc2c(c1)c1c(n2CC(=O)O)CCN(C(=O)c2cccc3ccccc23)C1 | 5.57 | < 4.60 | 38 | 7.22 | < 4.60 | < 5.00 | < 5.00 | Active
14 | CCc1ccc(-c2ccc(C(=O)N3CCc4c(c5cccc(Cl)c5n4CC(=O)O)C3)cc2)cc1 | 6.92 | < 4.60 | 4 | 5.59 | < 4.60 | < 5.00 | < 5.00 | Active
15 | O=C(O)Cn1c2c(c3cc(F)cc(Cl)c31)CN(C(=O)c1cccc(Cl)c1)CC2 | 5.39 | < 4.60 | 1 | 5.89 | < 4.60 | < 5.00 | < 5.00 | Active
16 | O=C(O)Cn1c2c(c3ccccc31)CN(C(=O)C1CCCCC1)CC2 |  | < 4.60 |  | 6.70 | < 4.60 |  | < 5.00 | Active
17 | CCc1ccc(-c2ccc(C(=O)N3CCc4c(c5ccccc5n4CC(=O)O)C3)cc2)cc1 | 6.11 | < 4.60 | 2 | 6.72 | < 4.60 | 5.19 | < 5.00 | Active
18 | CC(C)c1ccc2c(c1)c1c(n2CC(=O)O)CCN(C(=O)c2ccccc2)C1 |  | < 4.60 |  |  | < 4.60 |  | < 5.00 | Active
19 | O=C(O)Cn1c2c(c3cc(C(F)(F)F)ccc31)CN(C(=O)c1cccc3ccccc13)CC2 | 5.66 | < 4.60 | 6 | 7.70 | < 4.60 | < 5.00 | < 5.00 | Active
20 | O=C(O)Cn1c2c(c3cc(F)ccc31)CN(C(=O)Cc1cccc3ccccc13)CC2 | < 5.00 | < 4.60 | 45 | 7.15 | < 4.60 | < 5.00 | < 5.00 | Active
